Consider ten molecules from ChEMBL document CHEMBL4261559, “Small molecule piperazinyl-benzimidazole antagonists of the gonadotropin-releasing hormone (GnRH) receptor” (Medchemcomm, 2017).

Usually IC50 stands for the concentration needed to halve the response being measured. A word on the Ki: it is a dissociation constant, usually derived from enzyme kinetics or from competition with a known ligand.

Data set [1] has as its target T1, Gonadotropin-releasing hormone receptor (Homo sapiens, UniProt P30968).
T1 sequence (P30968 whole entry): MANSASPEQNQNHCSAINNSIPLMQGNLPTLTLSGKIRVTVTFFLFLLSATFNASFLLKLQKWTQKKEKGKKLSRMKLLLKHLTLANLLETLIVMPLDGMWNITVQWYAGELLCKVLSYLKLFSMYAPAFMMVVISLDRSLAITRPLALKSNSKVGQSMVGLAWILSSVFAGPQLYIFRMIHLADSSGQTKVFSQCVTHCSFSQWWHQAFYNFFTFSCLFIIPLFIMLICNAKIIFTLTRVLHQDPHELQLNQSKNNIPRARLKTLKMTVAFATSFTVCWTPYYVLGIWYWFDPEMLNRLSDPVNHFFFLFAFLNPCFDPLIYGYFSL
Kind of data set: Antagonist activity at N-terminal FLAG-tagged human full-length GnRHR expressed in HEK293T cells assessed as inhibition of GnRH-induced calcium mobilization preincubated for 15 mins followed by agonist addition by FLIPR assay. The format is functional, cell-based. For orientation: Calcium assays in cells follow changes in intracellular calcium, usually with a dye or a luminescent sensor.

Data set [2] can be described thus: Thermodynamic solubility of compound in simulated gastric fluid at pH 1.2 after 24 hrs by LC-QTOFMS analysis. The format is physicochemical. The note with it: simulated gi fluid, pH 1.2, 24 h. In outline:
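Solid sample was suspended in 450 uL of buffer to about 2 mg/mL and shaken at 200 RPM for 24 h at ambient temperature (22.6-25.0 °C). The suspension was filtered, and the filtrate was diluted as needed (undiluted up to 10000x). Filtrate was quantified by LC-QTOFMS against a calibration curve prepared from a 10 mM DMSO stock. Two reference standards were run in triplicate in each medium.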

Regarding `CC(C)(C)c1ccc(-c2nc3c(N4CCN(Cc5cn(-c6ccc(F)cc6)nn5)CC4)cccc3[nH]2)cc1`, in data set [1], the IC50 is 20000 nM and the Ki worked out at 410 nM.
For `CC(C)(C)c1ccc(-c2nc3c(N4CCN(Cc5cn([C@@H]6O[C@H](CO)[C@@H](O)[C@H](O)[C@H]6O)nn5)CC4)cccc3[nH]2)cc1`, in data set [1], the IC50 is above 10000 nM and the Ki is above 1000 nM.
On to `CC(C)(C)c1ccc(-c2nc3c(N4CCN(CCF)CC4)cccc3[nH]2)cc1`, for which, in data set [1], the IC50 was 12600 nM and the Ki is 254 nM.
On to `CC(C)(C)c1ccc(-c2nc3c(N4CCN(Cc5cn(CCF)nn5)CC4)cccc3[nH]2)cc1`, for which, in data set [1], the IC50 is 794 nM and the Ki came out at 13.8 nM. Moreover, the Therm_solubility in data set [2] is 2.098 µg/mL.
In the case of `CC(C)(C)c1ccc(-c2nc3c(N4CCN(Cc5cn(-c6nc7ccccc7[nH]6)nn5)CC4)cccc3[nH]2)cc1`, in data set [1], the IC50 was 5010 nM and the Ki is 104 nM.
Turning to `CC(=O)N[C@@H]1[C@@H](OC(C)=O)[C@H](OC(C)=O)[C@@H](COC(C)=O)O[C@H]1n1cc(CN2CCN(c3cccc4[nH]c(-c5ccc(C(C)(C)C)cc5)nc34)CC2)nn1`, in data set [1], the IC50 is 7940 nM and the Ki is 157 nM.
On to `C#CCN1CCN(c2cccc3[nH]c(-c4ccc(C(C)(C)C)cc4)nc23)CC1`, for which, in data set [1], the IC50 was 20000 nM and the Ki is 395 nM.
`CC(C)(C)OC(=O)N[C@@H](Cn1cc(CN2CCN(c3cccc4[nH]c(-c5ccc(C(C)(C)C)cc5)nc34)CC2)nn1)C(=O)O`: in data set [1], the concentration for half-maximal inhibition (IC50) is 10000 nM and the Ki was 186 nM.
With `COc1cc(OC)c(NC(=O)c2ccc(Cc3cc4c(cc3C)C(C)(C)CCC4(C)C)o2)c(OC)c1`, in data set [1], the IC50 is 1000 nM and the Ki is 19 nM.
In the case of `CC(C)(C)c1ccc(-c2nc3c(N4CCN(Cc5cccc6nccnc56)CC4)cccc3[nH]2)cc1`, in data set [1], the IC50 was 631 nM and the inhibitory constant (Ki) was found to be 12.2 nM.
